Laboratory results taken from ChEMBL document CHEMBL1687776, “Origin and molecular evolution of the determinant of methicillin resistance in staphylococci” (2010).
Values after ≈ are worked out from the molar mass of the structure shown.

Legend:
[1] = test system: Staphylococcus vitulinus; test: Antibacterial activity against methicillin-resistant mecA-positive Staphylococcus vitulinus SVMP03 by agar dilution method; format: functional; details: Mammaliicoccus vitulinus
How it was run: (§1)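 MIC by agar dilution on Mueller-Hinton agar per CLSI guidance; resistance judged against CLSI breakpoints. Strains were animal or food isolates (type strains for S. sciuri subspecies), typed by hsp60 and/or sodA sequencing; mecA homologue carriage checked by PCR with degenerate primers. Agents tested: oxacillin, ampicillin, ceftizoxime, ceftriaxone, cefoxitin.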

[2] = test system: Staphylococcus vitulinus; test: Antibacterial activity against methicillin-resistant mecA-positive Staphylococcus vitulinus SVMP04 by agar dilution method; format: functional; details: Mammaliicoccus vitulinus; how it was run: as §1
[3] = test system: Staphylococcus vitulinus; test: Antibacterial activity against methicillin-resistant mecA-positive Staphylococcus vitulinus SVMP05 by agar dilution method; format: functional; details: Mammaliicoccus vitulinus; how it was run: as §1
[4] = test system: Staphylococcus vitulinus; test: Antibacterial activity against methicillin-resistant mecA-positive Staphylococcus vitulinus SVMP06 by agar dilution method; format: functional; details: Mammaliicoccus vitulinus; how it was run: as §1
[5] = test system: Staphylococcus vitulinus; test: Antibacterial activity against mecA-negative Staphylococcus vitulinus SVMN01 (ATCC 51145T) by agar dilution method; format: functional; details: Mammaliicoccus vitulinus
How it was run: (§2)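 MIC by agar dilution on Mueller-Hinton agar following CLSI guidelines. Resistance was assigned using CLSI breakpoints. Agents tested were oxacillin, ampicillin, ceftizoxime, ceftriaxone and cefoxitin. Strains were from animal or food sources and identified by hsp60 and/or sodA sequencing. mecA absence was assessed by PCR with degenerate primers for mecA and its homologues.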

[6] = test system: Staphylococcus vitulinus; test: Antibacterial activity against mecA-negative Staphylococcus vitulinus SVMN02 by agar dilution method; format: functional; details: Mammaliicoccus vitulinus; how it was run: as §1
[7] = test system: Staphylococcus vitulinus; test: Antibacterial activity against mecA-negative Staphylococcus vitulinus SVMN03 by agar dilution method; format: functional; details: Mammaliicoccus vitulinus; how it was run: as §2
[8] = test system: Staphylococcus vitulinus; test: Antibacterial activity against mecA-negative Staphylococcus vitulinus SVMN04 by agar dilution method; format: functional; details: Mammaliicoccus vitulinus; how it was run: as §1
[9] = test system: Staphylococcus vitulinus; test: Antibacterial activity against mecA-negative Staphylococcus vitulinus SVMN05 by agar dilution method; format: functional; details: Mammaliicoccus vitulinus; how it was run: as §1
[10] = test system: Staphylococcus vitulinus; test: Antibacterial activity against mecA-negative Staphylococcus vitulinus SVMN06 by agar dilution method; format: functional; details: Mammaliicoccus vitulinus; how it was run: as §1
[11] = test system: Staphylococcus vitulinus; test: Antibacterial activity against mecA-negative Staphylococcus vitulinus SVMN07 by agar dilution method; format: functional; details: Mammaliicoccus vitulinus; how it was run: as §1
[12] = test system: Staphylococcus vitulinus; test: Antibacterial activity against mecA-negative Staphylococcus vitulinus SVMN08 by agar dilution method; format: functional; details: Mammaliicoccus vitulinus; how it was run: as §2
[13] = test system: Staphylococcus vitulinus; test: Antibacterial activity against mecA-negative Staphylococcus vitulinus SVMN09 by agar dilution method; format: functional; details: Mammaliicoccus vitulinus; how it was run: as §1
[14] = test system: Staphylococcus vitulinus; test: Antibacterial activity against mecA-negative Staphylococcus vitulinus SVMN10 by agar dilution method; format: functional; details: Mammaliicoccus vitulinus; how it was run: as §2
[15] = test system: Staphylococcus vitulinus; test: Antibacterial activity against mecA-negative Staphylococcus vitulinus SVMN11 by agar dilution method; format: functional; details: Mammaliicoccus vitulinus; how it was run: as §1
[16] = test system: Staphylococcus vitulinus; test: Antibacterial activity against mecA-negative Staphylococcus vitulinus SVMN12 by agar dilution method; format: functional; details: Mammaliicoccus vitulinus; how it was run: as §1
[17] = test system: Staphylococcus vitulinus; test: Antibacterial activity against mecA-negative Staphylococcus vitulinus SVMN13 by agar dilution method; format: functional; details: Mammaliicoccus vitulinus; how it was run: as §2
[18] = test system: Staphylococcus vitulinus; test: Antibacterial activity against mecA-negative Staphylococcus vitulinus SVMN14 by agar dilution method; format: functional; details: Mammaliicoccus vitulinus; how it was run: as §1
[19] = test system: Mammaliicoccus lentus; test: Antibacterial activity against mecA-negative Staphylococcus lentus ATCC 29070T by agar dilution method; format: functional; how it was run: as §2
[20] = test system: Staphylococcus fleurettii; test: Antibacterial activity against methicillin-resistant mecA-positive Staphylococcus fleurettii SFMP01(CCUG 43834T) by agar dilution method; format: functional; details: Mammaliicoccus fleurettii; how it was run: as §1
[21] = test system: Staphylococcus fleurettii; test: Antibacterial activity against methicillin-resistant mecA-positive Staphylococcus fleurettii SFMP02 by agar dilution method; format: functional; details: Mammaliicoccus fleurettii; how it was run: as §1
[22] = test system: Staphylococcus fleurettii; test: Antibacterial activity against methicillin-resistant mecA-positive Staphylococcus fleurettii SFMP03 by agar dilution method; format: functional; details: Mammaliicoccus fleurettii; how it was run: as §1
[23] = test system: Staphylococcus fleurettii; test: Antibacterial activity against methicillin-resistant mecA-positive Staphylococcus fleurettii SFMP04 by agar dilution method; format: functional; details: Mammaliicoccus fleurettii; how it was run: as §1
[24] = test system: Staphylococcus fleurettii; test: Antibacterial activity against methicillin-resistant mecA-positive Staphylococcus fleurettii SFMP05 by agar dilution method; format: functional; details: Mammaliicoccus fleurettii; how it was run: as §1
[25] = test system: Staphylococcus fleurettii; test: Antibacterial activity against methicillin-resistant mecA-positive Staphylococcus fleurettii SFMP06 by agar dilution method; format: functional; details: Mammaliicoccus fleurettii; how it was run: as §1
[26] = test system: Staphylococcus fleurettii; test: Antibacterial activity against methicillin-resistant mecA-positive Staphylococcus fleurettii SFMP07 by agar dilution method; format: functional; details: Mammaliicoccus fleurettii; how it was run: as §1
[27] = test system: Staphylococcus fleurettii; test: Antibacterial activity against methicillin-resistant mecA-positive Staphylococcus fleurettii SFMP08 by agar dilution method; format: functional; details: Mammaliicoccus fleurettii; how it was run: as §1
[28] = test system: Staphylococcus fleurettii; test: Antibacterial activity against mecA-negative Staphylococcus fleurettii SFMN01 by agar dilution method; format: functional; details: Mammaliicoccus fleurettii; how it was run: as §2
[29] = test system: Staphylococcus fleurettii; test: Antibacterial activity against mecA-negative Staphylococcus fleurettii SFMN02 by agar dilution method; format: functional; details: Mammaliicoccus fleurettii; how it was run: as §2
[30] = Antibacterial activity against methicillin-resistant mecA-positive Staphylococcus sciuri subsp. sciuri ATCC 29062T by agar dilution method; format: functional; details: Mammaliicoccus sciuri; how it was run: as §1
[31] = Antibacterial activity against methicillin-resistant mecA-positive Staphylococcus sciuri subsp. rodentium ATCC 700061T by agar dilution method; format: functional; details: Mammaliicoccus sciuri; how it was run: as §1
[32] = test system: Staphylococcus vitulinus; test: Antibacterial activity against methicillin-resistant mecA-positive Staphylococcus vitulinus SVMP01 by agar dilution method; format: functional; details: Mammaliicoccus vitulinus; how it was run: as §1
[33] = test system: Staphylococcus vitulinus; test: Antibacterial activity against methicillin-resistant mecA-positive Staphylococcus vitulinus SVMP02 by agar dilution method; format: functional; details: Mammaliicoccus vitulinus; how it was run: as §1
[34] = Antibacterial activity against mecA-positive Staphylococcus sciuri subsp. carnaticus ATCC 700058T by agar dilution method; details: Mammaliicoccus sciuri

SMILES	MIC [1]	MIC [2]	MIC [3]	MIC [4]	MIC [5]	MIC [6]	MIC [7]	MIC [8]	MIC [9]	MIC [10]	MIC [11]	MIC [12]	MIC [13]	MIC [14]	MIC [15]	MIC [16]	MIC [17]	MIC [18]	MIC [19]	MIC [20]	other results
CO/N=C(\C(=O)N[C@@H]1C(=O)N2C(C(=O)O)=CCS[C@H]12)c1csc(N)n1 [CEFTIZOXIME]	0.5 µg/mL (≈ 1.3 µM)	0.5 µg/mL (≈ 1.3 µM)	1 µg/mL (≈ 2.61 µM)	0.5 µg/mL (≈ 1.3 µM)	4 µg/mL (≈ 10.4 µM)	1 µg/mL (≈ 2.61 µM)	0.25 µg/mL (≈ 0.652 µM)	0.5 µg/mL (≈ 1.3 µM)	0.5 µg/mL (≈ 1.3 µM)	0.5 µg/mL (≈ 1.3 µM)	0.5 µg/mL (≈ 1.3 µM)	0.25 µg/mL (≈ 0.652 µM)	0.5 µg/mL (≈ 1.3 µM)	0.25 µg/mL (≈ 0.652 µM)	1 µg/mL (≈ 2.61 µM)	0.5 µg/mL (≈ 1.3 µM)	0.25 µg/mL (≈ 0.652 µM)	0.5 µg/mL (≈ 1.3 µM)	1 µg/mL (≈ 2.61 µM)	32 µg/mL (≈ 83.5 µM)	MIC [21]: 32 µg/mL (≈ 83.5 µM); MIC [22]: 128 µg/mL (≈ 334 µM); MIC [23]: 64 µg/mL (≈ 167 µM); MIC [24]: 4 µg/mL (≈ 10.4 µM); MIC [25]: 32 µg/mL (≈ 83.5 µM); MIC [26]: 4 µg/mL (≈ 10.4 µM); MIC [27]: 32 µg/mL (≈ 83.5 µM); MIC [28]: 2 µg/mL (≈ 5.22 µM); MIC [29]: 2 µg/mL (≈ 5.22 µM); MIC [30]: 2 µg/mL (≈ 5.22 µM); MIC [31]: 2 µg/mL (≈ 5.22 µM); MIC [32]: 0.5 µg/mL (≈ 1.3 µM); MIC [33]: 0.5 µg/mL (≈ 1.3 µM); MIC [34]: 2 µg/mL (≈ 5.22 µM)
CO/N=C(\C(=O)N[C@@H]1C(=O)N2C(C(=O)O)=C(CSc3nc(=O)c(O)nn3C)CS[C@H]12)c1csc(N)n1 [CEFTRIAXONE]	4 µg/mL (≈ 7.21 µM)	2 µg/mL (≈ 3.61 µM)	4 µg/mL (≈ 7.21 µM)	2 µg/mL (≈ 3.61 µM)	8 µg/mL (≈ 14.4 µM)	4 µg/mL (≈ 7.21 µM)	1 µg/mL (≈ 1.8 µM)	2 µg/mL (≈ 3.61 µM)	1 µg/mL (≈ 1.8 µM)	4 µg/mL (≈ 7.21 µM)	2 µg/mL (≈ 3.61 µM)	0.25 µg/mL (≈ 0.451 µM)	2 µg/mL (≈ 3.61 µM)	1 µg/mL (≈ 1.8 µM)	4 µg/mL (≈ 7.21 µM)	1 µg/mL (≈ 1.8 µM)	1 µg/mL (≈ 1.8 µM)	2 µg/mL (≈ 3.61 µM)	2 µg/mL (≈ 3.61 µM)	16 µg/mL (≈ 28.9 µM)	MIC [21]: 16 µg/mL (≈ 28.9 µM); MIC [22]: 64 µg/mL (≈ 115 µM); MIC [23]: 64 µg/mL (≈ 115 µM); MIC [24]: 8 µg/mL (≈ 14.4 µM); MIC [25]: 32 µg/mL (≈ 57.7 µM); MIC [26]: 8 µg/mL (≈ 14.4 µM); MIC [27]: 16 µg/mL (≈ 28.9 µM); MIC [28]: 4 µg/mL (≈ 7.21 µM); MIC [29]: 4 µg/mL (≈ 7.21 µM); MIC [30]: 8 µg/mL (≈ 14.4 µM); MIC [31]: 8 µg/mL (≈ 14.4 µM); MIC [32]: 4 µg/mL (≈ 7.21 µM); MIC [33]: 2 µg/mL (≈ 3.61 µM); MIC [34]: 8 µg/mL (≈ 14.4 µM)
Cc1onc(-c2ccccc2)c1C(=O)N[C@@H]1C(=O)N2[C@@H]1SC(C)(C)[C@@H]2C(=O)O [OXACILLIN]	0.5 µg/mL (≈ 1.25 µM)	0.5 µg/mL (≈ 1.25 µM)	0.5 µg/mL (≈ 1.25 µM)	0.5 µg/mL (≈ 1.25 µM)	0.5 µg/mL (≈ 1.25 µM)	0.5 µg/mL (≈ 1.25 µM)	0.5 µg/mL (≈ 1.25 µM)	0.5 µg/mL (≈ 1.25 µM)	0.25 µg/mL (≈ 0.623 µM)	0.5 µg/mL (≈ 1.25 µM)	0.5 µg/mL (≈ 1.25 µM)	0.5 µg/mL (≈ 1.25 µM)	0.5 µg/mL (≈ 1.25 µM)	0.5 µg/mL (≈ 1.25 µM)	0.5 µg/mL (≈ 1.25 µM)	0.5 µg/mL (≈ 1.25 µM)	0.5 µg/mL (≈ 1.25 µM)	0.5 µg/mL (≈ 1.25 µM)	0.5 µg/mL (≈ 1.25 µM)	64 µg/mL (≈ 159 µM)	MIC [21]: 8 µg/mL (≈ 19.9 µM); MIC [22]: 128 µg/mL (≈ 319 µM); MIC [23]: 128 µg/mL (≈ 319 µM); MIC [24]: 32 µg/mL (≈ 79.7 µM); MIC [25]: 64 µg/mL (≈ 159 µM); MIC [26]: 8 µg/mL (≈ 19.9 µM); MIC [27]: 64 µg/mL (≈ 159 µM); MIC [28]: 0.5 µg/mL (≈ 1.25 µM); MIC [29]: 0.5 µg/mL (≈ 1.25 µM); MIC [30]: 0.5 µg/mL (≈ 1.25 µM); MIC [31]: 0.5 µg/mL (≈ 1.25 µM); MIC [32]: 0.5 µg/mL (≈ 1.25 µM); MIC [33]: 0.5 µg/mL (≈ 1.25 µM); MIC [34]: 1 µg/mL (≈ 2.49 µM)
